These results are taken from ChEMBL document CHEMBL1131007, “5-Fluoro-2-methyl-N-[4-(5H-pyrrolo[2,1-c]-[1, 4]benzodiazepin-10(11H)-ylcarbonyl)-3-chlorophenyl]benzamide (VPA-985): an orally active arginine vasopressin antagonist with selectivity for V2 receptors” (J Med Chem, 1998).

The species named for assay [1] is Homo sapiens. In words: Relative affinity for human vasopressin receptors V1a and V2. The gist of the method: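 Ratio from IC50 values: V1a by displacement of 3H-AVP or 3H-[d(CH2)5 1Tyr(Me)2,Arg8]-AVP from human platelet membranes; V2 by displacement of 3H-AVP from membranes of murine fibroblast LV2 cells expressing human V2 receptors.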
Assay [2] addresses Vasopressin V1a receptor (Homo sapiens, UniProt P37288). Put plainly: Displacement of [3H]AVP from vasopressin receptor (V1a) from human platelet membranes. In a few lines:
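Membranes from human platelets; displacement of specific binding of 3H-AVP or 3H-[d(CH2)5 1Tyr(Me)2,Arg8]-AVP at V1a sites. IC50 given as group mean ± SEM where two or three separate determinations were made.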
In general terms: In a radioligand displacement assay an active substance lowers the binding of a labelled ligand.

Assay [3] concerns the target Vasopressin receptor (Rattus norvegicus) (UniProt P48974+P30560+Q00788). In words: Relative affinity for rat vasopressin receptors V1a and V2. The assay is classed as protein assay.
The target of assay [4] is Vasopressin V1a receptor (Rattus norvegicus, UniProt P30560). Put plainly: Displacement of (Phe-3,4,5-H) Vasopressin from V1a receptor from rat liver membranes. The format is cell membranes, Membrane.
Assay [5] has as its target Vasopressin V2 receptor (Rattus norvegicus, UniProt Q00788). In words: Displacement of [3H]AVP from vasopressin V2 receptor of rat kidney medulla.
In assay [6] the target is Vasopressin V2 receptor (Homo sapiens, UniProt P30518). In words: Displacement of [3H]AVP from human V2 receptor expressed in murine fibroblast cell line (LV2) membranes. The assay is classed as cell-based. The gist of the method: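 Membranes from murine fibroblast line LV2 expressing human V2 receptors; displacement of specific 3H-AVP binding. IC50 given as group mean ± SEM where two or three separate determinations were made.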

The subject of assay [7] is Rattus norvegicus. Put plainly: Urinary osmolality from urine collected from rat at 10 mg/kg.
Assay [8] deals with Rattus norvegicus. Put plainly: Urine volume collected after 10 mg/kg of drug administration into 4 rats. The assay is classed as functional. In a few lines: (§1)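 Conscious rats with water access before but not during the test. Given AVP 0.4 μg/kg ip in peanut oil, then deionized water 30 mL/kg by gavage 20 min later, then vehicle or compound 20 min after that. Vehicle was 20% DMSO in 2.5% preboiled starch. Urine volume over 4 h and osmolality measured.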

For assay [9], the system named is Rattus norvegicus. Put plainly: Urine volume collected after 10 mg/kg of drug administration into 2 rats. The format is functional. In a few lines:
as §1

Assay [10] deals with Rattus norvegicus. In words: Urinary osmolality from urine collected from rat at 10 mg/kg. The assay is classed as functional. In a few lines:
(§2)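 Conscious rats with free access to water before and during the test, given compound in 20% DMSO in aqueous 2.5% preboiled starch (compound first dissolved in DMSO). Urine volume over 4 h and urinary osmolality (mOsm/kg) measured.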

Assay [11] relates to Rattus norvegicus. Put plainly: Urine volume collected after 10 mg/kg of drug administration into 3 rats. The assay is classed as functional. The gist of the method: as §1
Assay [12] concerns Rattus norvegicus. In words: Urinary osmolality from urine collected from rat at 3 mg/kg. The format is functional. In a few lines: as §2
The test system of assay [13] is Rattus norvegicus. Put plainly: Urine volume collected after 3 mg/kg of drug administration into 2 rats.
Assay [14] deals with Rattus norvegicus. In words: Urinary osmolality from urine collected from rat at 3 mg/kg in second experiment. The format is functional. In a few lines:
as §1

The test system of assay [15] is Rattus norvegicus. Put plainly: Urine volume collected after 10 mg/kg of drug administration into 13 rats. (Conscious rats free access to water before and after during the experiment). The format is functional. In a few lines: as §2
Assay [16] has as its system Rattus norvegicus. In words: Urinary osmolality from urine collected from rat at 1 mg/kg in second experiment. The format is functional. The gist of the method: as §1
Assay [17] has as its system Rattus norvegicus. In words: Urinary osmolality from urine collected from rat at 10 mg/kg in second experiment. The assay is classed as functional. The gist of the method: as §1
Assay [18] relates to Rattus norvegicus. In words: Urinary osmolality from urine collected from rat at 1 mg/kg. The assay is classed as functional. In a few lines: as §2
Assay [19] deals with Rattus norvegicus. In words: Urine volume collected after 1 mg/kg of drug administration into 6 rats. The assay is classed as functional. The gist of the method:
as §2

For assay [20], the system named is Rattus norvegicus. In words: Urine volume collected after 10 mg/kg of drug administration into 6 rats. The assay is classed as functional. In a few lines: as §1
Assay [21] deals with Rattus norvegicus. In words: Urine volume collected after 1 mg/kg of drug administration into 8 rats. (Conscious rats free access to water before but not during the experiment). The assay is classed as functional. The gist of the method: as §1
In assay [22] the test system is Rattus norvegicus. In words: Urine volume collected after 3 mg/kg of drug administration into 15 rats. The format is functional. The gist of the method: as §2
Assay [23] deals with Rattus norvegicus. In words: Urine volume collected after 3 mg/kg of drug administration into 10 rat. The assay is classed as functional. The gist of the method:
as §1

Sequence of Vasopressin V2 receptor (Homo sapiens, UniProt P30518) (P30518 whole entry): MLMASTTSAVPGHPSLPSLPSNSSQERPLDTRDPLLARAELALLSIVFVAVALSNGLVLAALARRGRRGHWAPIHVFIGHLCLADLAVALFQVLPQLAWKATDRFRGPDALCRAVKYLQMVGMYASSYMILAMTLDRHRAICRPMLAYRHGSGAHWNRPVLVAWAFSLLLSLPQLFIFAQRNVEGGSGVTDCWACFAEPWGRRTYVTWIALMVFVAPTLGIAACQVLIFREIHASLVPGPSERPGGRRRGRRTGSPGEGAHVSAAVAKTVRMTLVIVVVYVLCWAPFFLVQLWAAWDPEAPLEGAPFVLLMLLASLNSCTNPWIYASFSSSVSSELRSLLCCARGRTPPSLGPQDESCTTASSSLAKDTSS
Sequence of Vasopressin V1a receptor (Homo sapiens, UniProt P37288) (P37288 whole entry): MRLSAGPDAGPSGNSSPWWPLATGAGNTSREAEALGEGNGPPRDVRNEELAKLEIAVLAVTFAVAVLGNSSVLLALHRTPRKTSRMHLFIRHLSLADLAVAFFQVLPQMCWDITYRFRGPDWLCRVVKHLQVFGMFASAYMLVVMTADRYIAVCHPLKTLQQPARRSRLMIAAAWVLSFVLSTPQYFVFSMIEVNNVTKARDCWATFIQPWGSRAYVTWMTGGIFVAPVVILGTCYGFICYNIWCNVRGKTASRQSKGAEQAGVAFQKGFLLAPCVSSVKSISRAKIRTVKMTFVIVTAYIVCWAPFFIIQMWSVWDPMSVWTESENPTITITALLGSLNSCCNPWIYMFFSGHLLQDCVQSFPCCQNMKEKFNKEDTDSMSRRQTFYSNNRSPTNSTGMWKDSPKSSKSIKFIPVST
Sequence of Vasopressin V1a receptor (Rattus norvegicus, UniProt P30560) (P30560 whole entry): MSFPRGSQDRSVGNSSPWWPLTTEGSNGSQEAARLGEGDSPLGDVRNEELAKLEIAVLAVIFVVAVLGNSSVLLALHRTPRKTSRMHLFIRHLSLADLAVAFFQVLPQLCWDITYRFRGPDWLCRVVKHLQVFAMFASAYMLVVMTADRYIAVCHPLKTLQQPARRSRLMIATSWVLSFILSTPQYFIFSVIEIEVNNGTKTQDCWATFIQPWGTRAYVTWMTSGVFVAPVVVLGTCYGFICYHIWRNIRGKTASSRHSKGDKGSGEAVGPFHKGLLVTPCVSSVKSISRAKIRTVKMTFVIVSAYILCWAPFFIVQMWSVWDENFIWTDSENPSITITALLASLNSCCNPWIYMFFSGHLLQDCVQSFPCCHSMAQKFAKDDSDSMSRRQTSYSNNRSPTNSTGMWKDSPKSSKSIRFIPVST
Sequence of Vasopressin V2 receptor (Rattus norvegicus, UniProt Q00788) (Q00788 whole entry): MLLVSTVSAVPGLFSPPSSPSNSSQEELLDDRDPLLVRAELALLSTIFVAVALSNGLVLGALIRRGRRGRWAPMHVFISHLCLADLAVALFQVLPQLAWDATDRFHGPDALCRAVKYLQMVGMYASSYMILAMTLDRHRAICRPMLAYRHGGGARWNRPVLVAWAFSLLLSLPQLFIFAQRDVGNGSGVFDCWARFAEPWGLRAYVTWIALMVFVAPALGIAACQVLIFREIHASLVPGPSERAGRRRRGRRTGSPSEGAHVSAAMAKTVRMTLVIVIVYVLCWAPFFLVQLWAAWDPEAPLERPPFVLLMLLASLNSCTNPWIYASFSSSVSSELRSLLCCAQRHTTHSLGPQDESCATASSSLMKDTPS

A word on the IC50: it is the midpoint of a concentration-inhibition curve. Read a high IC50 as lower potency. In the case of `O=C(Nc1ccc(C(=O)N2Cc3cccn3Cc3ccccc32)cc1)c1ccc(F)cc1Cl`, in [1], the Selectivity came out at 2. Also, the IC50 in [2] was 6.3 nM.
With `COc1cc(Cl)ccc1C(=O)Nc1ccc(C(=O)N2Cc3cccn3Cc3ccccc32)cc1`, the Selectivity in assay [3] was found to be 2. The IC50 in assay [4] is 33 nM; in assay [5], 16 nM.
In assay [3], `Cc1cccc(C(=O)Nc2ccc(C(=O)N3Cc4cccn4Cc4ccccc43)cc2)c1C` returned a Selectivity of 6.
For `Cc1ccccc1C(=O)Nc1ccc(C(=O)N2Cc3cccn3Cc3ccccc32)c(Cl)c1`, the Selectivity in [1] amounted to 59; in assay [3] it was 12. Also, the IC50 in assay [2] was found to be 59 nM; in [6], 1 nM.
Turning to `Cc1ccccc1C(=O)Nc1ccc(C(=O)N2Cc3cccn3Cc3ccccc32)cc1`, the Selectivity in assay [3] came out at 9. The IC50 in assay [5] came to 4.1 nM.
`Cc1cc(C(=O)N2Cc3cccn3Cc3ccccc32)ccc1NC(=O)c1ccc(Cl)cc1Cl` showed a Selectivity in assay [3] of 4. The half-maximal inhibitory concentration (IC50) in [4] came to 33 nM; in assay [5], 8 nM.
`O=C(Nc1ccc(C(=O)N2Cc3cccn3Cc3ccccc32)c(Cl)c1)c1ccc(Cl)cc1Cl`: the Selectivity in assay [1] worked out at 320; in [3], 5. The Osmolality in assay [7] was found to be 507 mOsmol kg-1. The Urine volume in assay [8] was determined as 14 ml 4hr-1. Moreover, the IC50 in assay [2] came to 640 nM; in [6] it was 2 nM.
In [3], `O=C(Nc1ccc(C(=O)N2Cc3cccn3Cc3ccccc32)cc1)c1ccccc1C(F)(F)F` showed a Selectivity of 3. The molecule also came in with an IC50 in [5] of 10.2 nM.
In the case of `O=C(Nc1ccc(C(=O)N2Cc3cccn3Cc3ccccc32)c(Cl)c1)c1cccc(C(F)(F)F)c1F`, the Selectivity in [1] was determined as 530. In assay [9], this molecule registered a Urine volume of 10 ml 4hr-1. In [10], this molecule returned an Osmolality of 635 mOsmol kg-1. Moreover, the concentration for half-maximal inhibition (IC50) in assay [2] was determined as 4400 nM; in [6] it was 8.3 nM.
In the case of `Cc1ccc(F)cc1C(=O)Nc1ccc(C(=O)N2Cc3cccn3Cc3ccccc32)cc1Cl`, in assay [1], the Selectivity was 6. The IC50 in [2] was 25 nM.
Regarding `Cc1ccc(C)c(C(=O)Nc2ccc(C(=O)N3Cc4cccn4Cc4ccccc43)c(Cl)c2)c1`, the Selectivity in assay [1] is 81. In assay [6], this molecule yielded an IC50 of 4.2 nM.
As for `Cc1c(F)cccc1C(=O)Nc1ccc(C(=O)N2Cc3cccn3Cc3ccccc32)cc1`, in assay [3], the Selectivity was 7.
On to `O=C(Nc1ccc(C(=O)N2Cc3cccn3Cc3ccccc32)c(Cl)c1)c1ccc(F)cc1Cl`, for which the Selectivity in assay [1] came to 53. The concentration for half-maximal inhibition (IC50) in assay [2] is 37 nM; in [6], 0.7 nM.
`Cc1c(F)cccc1C(=O)Nc1ccc(C(=O)N2Cc3cccn3Cc3ccccc32)c(Cl)c1`: the Selectivity in assay [1] worked out at 284. Further, the Osmolality in [7] came out at 473 mOsmol kg-1. For the same molecule, the IC50 in [2] came out at 540 nM; in assay [6], 1.9 nM. The same molecule gave a Urine volume in assay [11] of 17 ml 4hr-1.
As to `COc1ccccc1C(=O)Nc1ccc(C(=O)N2Cc3cccn3Cc3ccccc32)cc1`, in [3], the Selectivity is 2.
As to `Cc1ccc(F)cc1C(=O)Nc1ccc(C(=O)N2Cc3cccn3Cc3ccccc32)cc1`, the IC50 in [2] was 20 nM; in [6], 1.5 nM.
As for `Cc1ccccc1C(=O)Nc1ccc(C(=O)N2CCCC(N(C)C)c3ccccc32)cc1` (stereo unspecified) [MOZAVAPTAN], the Osmolality stood at 850 mOsmol kg-1 in assay [12] and 352 mOsmol kg-1 in assay [10]. Further, the Urine volume is reported as 23 ml 4hr-1 in [9] and 10 ml 4hr-1 in [13].
As for `O=C(Nc1ccc(C(=O)N2Cc3cccn3Cc3ccccc32)cc1)c1ccc(Cl)cc1Cl`, the values for the Selectivity in assay [1] and in assay [3] were 5 and 7, respectively. Also, the IC50 was 15 nM in assay [2], 3.2 nM in assay [6] and 3.1 nM in assay [5].
`Cc1cccc(C(=O)Nc2ccc(C(=O)N3Cc4cccn4Cc4ccccc43)c(Cl)c2)c1C`: in [1], the Selectivity came out at 860. This molecule displayed an Osmolality in assay [7] of 557 mOsmol kg-1. For the same molecule, the IC50 in assay [6] turned out to be 0.5 nM.
In assay [1], `COc1cc(C(=O)N2Cc3cccn3Cc3ccccc32)ccc1NC(=O)c1ccc(Cl)cc1Cl` gave a Selectivity of 17.
With `O=C(Nc1ccc(C(=O)N2Cc3cccn3Cc3ccccc32)cc1)c1ccccc1Cl`, the Selectivity in assay [3] worked out at 2. The IC50 in assay [5] amounted to 4.6 nM.
`Cc1ccc(F)cc1C(=O)Nc1ccc(C(=O)N2Cc3cccn3Cc3ccccc32)c(C)c1` had a Selectivity in [1] of 80. The IC50 came to 120 nM in assay [2] and 2.1 nM in assay [6].
For `COc1cc(NC(=O)c2cc(F)ccc2C)ccc1C(=O)N1Cc2cccn2Cc2ccccc21`, in assay [1], the Selectivity was found to be 8. Further, the IC50 in assay [6] came out at 2 nM.
As for `Cc1ccc(F)cc1C(=O)Nc1ccc(C(=O)N2Cc3cccn3Cc3ccccc32)c(Cl)c1` [LIXIVAPTAN], the Selectivity in assay [1] came to 192; in assay [3], 148. The Osmolality in assay [14] stood at 366 mOsmol kg-1; in assay [12], 222 mOsmol kg-1; in assay [10], 188 mOsmol kg-1; in [16], 629 mOsmol kg-1; in assay [17], 302 mOsmol kg-1; in assay [18] it was 393 mOsmol kg-1. The Urine volume in [15] came out at 43 ml 4hr-1; in assay [19], 24 ml 4hr-1; in assay [20] it was 37 ml 4hr-1; in assay [21], 14 ml 4hr-1; in assay [22] it was 38 ml 4hr-1; in assay [23] it was 30 ml 4hr-1. Besides, the IC50 stood at 230 nM in [2], 340 nM in assay [4] and 1.2 nM in assay [6].
